The source of these data is ChEMBL document CHEMBL1123960, “Thyroid hormone analogues. Synthesis of 3'-substituted 3,5-diiodo-L-thyronines and quantitative structure-activity studies of in vitro and in vivo thyromimetic activities in rat liver and heart” (J Med Chem, 1988).

SMILES strings stand for the structures. Activity calls are given as the source filed them. No cut-off for these calls is given here.

The target in data set [1] is T1, Thyroid hormone receptor beta (Rattus norvegicus) (UniProt P18113).
T1 sequence (whole entry): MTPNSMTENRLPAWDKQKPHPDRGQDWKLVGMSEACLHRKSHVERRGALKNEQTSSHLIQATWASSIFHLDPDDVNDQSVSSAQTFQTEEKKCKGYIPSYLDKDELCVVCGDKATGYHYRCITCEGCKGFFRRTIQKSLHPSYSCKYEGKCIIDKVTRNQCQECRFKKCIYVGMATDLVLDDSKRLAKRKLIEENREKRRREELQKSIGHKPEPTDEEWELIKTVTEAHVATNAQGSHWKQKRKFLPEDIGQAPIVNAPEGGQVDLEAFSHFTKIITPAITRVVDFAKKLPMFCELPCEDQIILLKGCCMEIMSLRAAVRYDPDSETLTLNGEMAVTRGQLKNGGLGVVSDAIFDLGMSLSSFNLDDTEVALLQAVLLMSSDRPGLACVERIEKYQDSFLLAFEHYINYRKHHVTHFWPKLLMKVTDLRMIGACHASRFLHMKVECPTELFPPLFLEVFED
As to the kind of experiment: Thyromimetic activity (induction of GPDH) in rat heart expressed as percentage of ratio of the ED50 for T3; F= Full agonist. The data set is classed as functional, tissue-based. The conditions noted are these: filed as agonist. A digest of the protocol:
(§1)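 Hypothyroid rats received a single intramuscular injection in 0.15 M NaCl/0.01 M NaOH vehicle (1 mL/kg), up to 50 mg/kg. Mitochondrial GPDH activity was measured in the organ 48 h later. Dose-response curves were fitted to a hyperbola by nonlinear fitting to give ED50, and rel ED50 = (ED50 T3 / ED50 compound) × 100. Where the maximum was below T3's, the percent of maximal response at 50 mg/kg was calculated.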

Data set [2] can be described thus: pKa for compound was evaluated. Type of data set: physicochemical.
Data set [3] deals with T1, Thyroid hormone receptor beta (Rattus norvegicus). The data set can be described thus: Thyromimetic activity (induction of GPDH) in rat liver expressed as percentage of ratio of the ED50 for T3; F= Full agonist. Type of data set: functional. The conditions noted are these: filed as agonist. A digest of the protocol:
as §1

In data set [4] the test system is Rattus norvegicus. The data set can be described thus: Relative in vivo thyromimetic potency (GPDH induction) in rat heart, expressed as percent ratio of ED50 for T3 to that of compound; F= Full agonist. The conditions noted are these: filed as agonist.
Data set [5] is filed under the species Rattus norvegicus. As to the kind of experiment: Thyromimetic activity (induction of GPDH) in rat heart expressed as percentage of ratio of the ED50 for T3 to that of the test compound; Full agonist. The conditions noted are these: filed as agonist. Type of data set: functional, organism-based. A digest of the protocol: as §1
The target in data set [6] is T1, Thyroid hormone receptor beta (Rattus norvegicus). As to the kind of experiment: Thyromimetic activity (induction of GPDH) in rat heart expressed as percentage of ratio of the ED50 for T3; I= Inactive. The data set is classed as functional, tissue-based. In short, it runs like this:
as §1

The species entered for data set [7] is Rattus norvegicus. As to the kind of experiment: Thyromimetic activity (induction of GPDH) in rat liver expressed as percentage of ratio of the ED50 for T3 to that of the test compound; I= Inactive. Type of data set: functional, organism-based. A digest of the protocol: as §1
The species named for data set [8] is Rattus norvegicus. As to the kind of experiment: Thyromimetic activity (induction of GPDH) in rat heart expressed as percentage of ratio of the ED50 for T3 to that of the test compound; LM= Low maximum response. The data set is classed as functional, organism-based. The note with it: filed as partial agonist. In short, it runs like this: as §1
For data set [9], the species on record is Rattus norvegicus. As to the kind of experiment: Thyromimetic activity (induction of GPDH) in rat liver expressed as percentage of ratio of the ED50 for T3 to that of the test compound; Full agonist. Type of data set: functional, organism-based. The conditions noted are these: filed as agonist. A digest of the protocol:
as §1

The pKa is the pH at which an ionisable group is half protonated. Low readings indicate a stronger acid or weaker base, high ones a weaker acid or stronger base. On to `NC(Cc1cc(I)c(Oc2ccc(O)c([N+](=O)[O-])c2)c(I)c1)C(=O)O` (stereo unspecified), for which the “Relative ED50” value in data set [1] is “Agonist”. Also, the pKa in data set [2] came to 7.23.

Consider `NC(Cc1cc(I)c(Oc2ccc(O)c(Cc3ccccc3)c2)c(I)c1)C(=O)O` (stereo unspecified), for which the pKa in data set [2] was 10.1.

`NC(Cc1cc(I)c(Oc2ccc(O)c(CO)c2)c(I)c1)C(=O)O` (stereo unspecified): the pKa in data set [2] was found to be 9.92. `NC(Cc1cc(I)c(Oc2ccc(O)c(O)c2)c(I)c1)C(=O)O` (stereo unspecified): in [2], the pKa is 9.34. On to `CCOCCCc1cc(Oc2c(I)cc(CC(N)C(=O)O)cc2I)ccc1O` (stereo unspecified), for which, in data set [3], the “Relative ED50” value was “Agonist”. In turn, `CC(C)(C)c1cc(Oc2c(I)cc(CC(N)C(=O)O)cc2I)ccc1O` (stereo unspecified) had a pKa in [2] of 10.6.

Regarding `C=CCc1cc(Oc2c(I)cc(CC(N)C(=O)O)cc2I)ccc1O` (stereo unspecified), in data set [2], the pKa was 10.3. On to `CC(=O)c1cc(Oc2c(I)cc(CC(N)C(=O)O)cc2I)ccc1O` (stereo unspecified), for which the pKa in data set [2] was 10.1. Turning to `NC(Cc1cc(I)c(Oc2ccc(O)c(CC3CCCCC3)c2)c(I)c1)C(=O)O` (stereo unspecified), the “Relative ED50” value in [1] and in data set [3] was “Agonist” throughout. As for `NC(Cc1cc(I)c(Oc2ccc(O)c(F)c2)c(I)c1)C(=O)O` (stereo unspecified), the “Relative ED50” value in data set [4] and in data set [3] was “Agonist” each time. The compound further came in with a pKa in data set [2] of 8.73. Turning to `NC(Cc1cc(I)c(Oc2ccc(O)c(C=O)c2)c(I)c1)C(=O)O` (stereo unspecified), in [5], the “Relative ED50” value is “Agonist”. Moreover, the pKa in [2] is 8.37. With `NCc1cc(Oc2c(I)cc(CC(N)C(=O)O)cc2I)ccc1O` (stereo unspecified), the “Relative ED50” value in data set [6] and in data set [7] was “inactive” each time. Regarding `CCC(C)c1cc(Oc2c(I)cc(CC(N)C(=O)O)cc2I)ccc1O` (stereo unspecified), the “Relative ED50” value in data set [1] and in data set [3] was “Agonist” each time. For `CCCCOCc1cc(Oc2c(I)cc(CC(N)C(=O)O)cc2I)ccc1O` (stereo unspecified), the “Relative ED50” value in [1] and in [3] was “Agonist” in each case. For `CCCCSCc1cc(Oc2c(I)cc(CC(N)C(=O)O)cc2I)ccc1O` (stereo unspecified), in [3], the “Relative ED50” value is “Agonist”. `NC(Cc1cc(I)c(Oc2ccc(O)c(Br)c2)c(I)c1)C(=O)O` (stereo unspecified) showed a pKa in data set [2] of 8.45. Turning to `N[C@@H](Cc1cc(I)c(Oc2ccc(O)cc2)c(I)c1)C(=O)O`, the pKa in data set [2] was determined as 9.99. `CCCCc1cc(Oc2c(I)cc(CC(N)C(=O)O)cc2I)ccc1O` (stereo unspecified): the “Relative ED50” value in data set [1] is “Agonist”. In [2], `NC(Cc1cc(I)c(Oc2ccc(O)c(-c3ccccc3)c2)c(I)c1)C(=O)O` (stereo unspecified) returned a pKa of 10. The same measure, in the same setting: in the case of `Cc1cc(Oc2c(I)cc(CC(N)C(=O)O)cc2I)ccc1O` (stereo unspecified) it was 10.3. Take `CCC(=O)NCCc1cc(Oc2c(I)cc(CC(N)C(=O)O)cc2I)ccc1O` (stereo unspecified): the “Relative ED50” value in data set [6] is “inactive”. With `NC(Cc1cc(I)c(Oc2ccc(O)c(C3CCCCC3)c2)c(I)c1)C(=O)O` (stereo unspecified), the “Relative ED50” value in [3] was “Agonist”. As for `COCc1cc(Oc2c(I)cc(CC(N)C(=O)O)cc2I)ccc1O` (stereo unspecified), the “Relative ED50” value in data set [1] is “Agonist”. For the same compound, the pKa in [2] was found to be 9.85. As to `NC(Cc1cc(I)c(Oc2ccc(O)c(CCCCO)c2)c(I)c1)C(=O)O` (stereo unspecified), the “Relative ED50” value in [8] was “Partial agonist”. In the case of `NC(Cc1cc(I)c(Oc2ccc(O)c(C(=O)O)c2)c(I)c1)C(=O)O` (stereo unspecified), the “Relative ED50” value in [6] and in data set [7] was “inactive” throughout. Take `COCCCCc1cc(Oc2c(I)cc(CC(N)C(=O)O)cc2I)ccc1O` (stereo unspecified): the “Relative ED50” value in data set [1] was “Agonist”. Take `N[C@@H](Cc1cc(I)c(Oc2ccc(O)c(I)c2)c(I)c1)C(=O)O` [LIOTHYRONINE]: the pKa in data set [2] turned out to be 8.51.

On to `NCCc1cc(Oc2c(I)cc(CC(N)C(=O)O)cc2I)ccc1O` (stereo unspecified), for which, in data set [6], the “Relative ED50” value was “inactive”. For `CCCC(=O)NCc1cc(Oc2c(I)cc(CC(N)C(=O)O)cc2I)ccc1O` (stereo unspecified), the “Relative ED50” value in data set [6] and in data set [7] was “inactive” throughout. For the compound `CC(C)c1cc(Oc2c(I)cc(CC(N)C(=O)O)cc2I)ccc1O` (stereo unspecified), in data set [2], the pKa was 10.5. Consider `CC(C)Cc1cc(Oc2c(I)cc(CC(N)C(=O)O)cc2I)ccc1O` (stereo unspecified), for which the “Relative ED50” value in data set [1] and in data set [3] was “Agonist” throughout. As to `CCC(=O)c1cc(Oc2c(I)cc(CC(N)C(=O)O)cc2I)ccc1O` (stereo unspecified), the “Relative ED50” value in data set [9] is “Agonist”. Turning to `NC(Cc1cc(I)c(Oc2ccc(O)c(Cl)c2)c(I)c1)C(=O)O` (stereo unspecified), the pKa in data set [2] was determined as 8.56.

Take `CC(=O)NCCCc1cc(Oc2c(I)cc(CC(N)C(=O)O)cc2I)ccc1O` (stereo unspecified): in [6], the “Relative ED50” value was “inactive”.
